Experimental data as given in ChEMBL document CHEMBL2434840, “Discovery of 4-amino-2-(thio)phenol derivatives as novel protein kinase and angiogenesis inhibitors for the treatment of cancer: synthesis and biological evaluation. Part II” (Eur J Med Chem, 2013).
Activity calls are given as the source filed them. The rule behind the calls is not given here.

Tests used:
[1] = biological target: ALK tyrosine kinase receptor (Homo sapiens) (UniProt Q9UM73); test: Inhibition of ALK (unknown origin) at 10 uM after 30 mins by fluorescence assay relative to control
Summary of the method: (§1)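 Enzyme plus compound (10 μM screen) or water in Hepes/Tris pH 7.4, EGTA/Tris, MgCl2, DTT and 0.008% Tween 20. Substrate and ATP started the reaction, 30 min at room temperature. EDTA stop, then europium-labelled anti-phospho-PT66 antibody for 60 min and TR-FRET read. Basal wells had no enzyme. Percent inhibition of control activity; staurosporine reference; duplicate.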

[2] = biological target: T1, RAC-alpha serine/threonine-protein kinase (Homo sapiens, UniProt P31749); test: Inhibition of AKT (unknown origin) at 10 uM after 30 mins by fluorescence assay relative to control; summary of the method: as §1
Thoracic aorta [3] = test: Antiangiogenic activity in Sprague-Dawley rat thoracic aorta rings assessed as reduction of microvessel outgrowth at 10 uM treated every other day for 6 days by Matrigel assay; format: functional, tissue-based
Summary of the method: (§2)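 Aortas were taken from male Sprague Dawley rats aged 8–10 weeks and cleaned of fibroadipose tissue. 1-mm rings were embedded between two 100 μL Matrigel layers and set 30 min at 37 °C, 5% CO2. Compound, pazopanib or 0.5% DMSO vehicle was added every other day for 6 days. Outgrowth was photographed on day 7 at ×200. Three independent experiments.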

[4] = biological target: Vascular endothelial growth factor receptor 2 (Homo sapiens) (UniProt P35968); test: Inhibition of VEGFR2 (unknown origin) phosphorylation at 5 ug/mL by cell-based Western blotting analysis
HUVEC [5] = test: Antiangiogenic activity in HUVEC assessed as inhibition of tube formation at 10 uM after 6 hrs by Matrigel assay; format: functional, cell-based; conditions: Homo sapiens
Summary of the method: (§3)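 HUVECs seeded at 40,000 cells/well on Matrigel (gelled 30 min, 37 °C, 5% CO2) in M199 with 5% FBS plus compound or 0.5% DMSO vehicle; pazopanib positive control; 6 h at 37 °C, 5% CO2. Tube networks were scored by phase-contrast microscopy and photographed at ×100. Three independent experiments.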

[6] = biological target: Vascular endothelial growth factor receptor 2 (Homo sapiens) (UniProt P35968); test: Inhibition of VEGFR2 (unknown origin) phosphorylation at 1 ug/mL by cell-based Western blotting analysis
[7] = biological target: T1, RAC-alpha serine/threonine-protein kinase; test: Inhibition of AKT (unknown origin) after 30 mins by fluorescence assay
HUVEC [8] = test: Antiangiogenic activity in HUVEC assessed as inhibition of tube formation after 6 hrs by Matrigel assay; format: functional, cell-based; conditions: Homo sapiens; summary of the method: as §3
Thoracic aorta [9] = test: Antiangiogenic activity in Sprague-Dawley rat thoracic aorta rings assessed as reduction of microvessel outgrowth treated every other day for 6 days by Matrigel assay; format: functional, tissue-based; summary of the method: as §2
Thoracic aorta [10] = test: Antiangiogenic activity in Sprague-Dawley rat thoracic aorta rings assessed as reduction of microvessel outgrowth at 1 uM treated every other day for 6 days by Matrigel assay; format: functional, tissue-based; summary of the method: as §2
[11] = biological target: Tyrosine-protein kinase ABL1 (Homo sapiens, UniProt P00519); test: Inhibition of ABL (unknown origin) after 30 mins by fluorescence assay
Thoracic aorta [12] = test: Antiangiogenic activity in Sprague-Dawley rat thoracic aorta rings assessed as reduction of microvessel outgrowth at 0.1 uM treated every other day for 6 days by Matrigel assay; format: functional, tissue-based; summary of the method: as §2
HUVEC [13] = test: Antiangiogenic activity in HUVEC assessed as inhibition of tube formation at 0.1 uM after 6 hrs by Matrigel assay; format: functional, cell-based; conditions: Homo sapiens; summary of the method: as §3

T1 sequence (P31749 whole entry): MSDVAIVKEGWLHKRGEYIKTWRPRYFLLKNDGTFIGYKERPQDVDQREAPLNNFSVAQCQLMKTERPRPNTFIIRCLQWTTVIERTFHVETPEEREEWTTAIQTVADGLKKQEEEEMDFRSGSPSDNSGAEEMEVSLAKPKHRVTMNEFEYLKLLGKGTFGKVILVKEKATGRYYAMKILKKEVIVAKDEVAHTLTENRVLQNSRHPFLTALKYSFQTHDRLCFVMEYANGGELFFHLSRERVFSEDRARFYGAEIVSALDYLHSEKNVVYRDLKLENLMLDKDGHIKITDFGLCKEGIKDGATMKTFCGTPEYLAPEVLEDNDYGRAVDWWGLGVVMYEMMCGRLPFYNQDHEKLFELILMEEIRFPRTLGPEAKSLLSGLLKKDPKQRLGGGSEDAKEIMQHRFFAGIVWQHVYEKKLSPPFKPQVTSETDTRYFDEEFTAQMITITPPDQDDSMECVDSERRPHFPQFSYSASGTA
Sequence of Vascular endothelial growth factor receptor 2 (Homo sapiens) (P35968 whole entry): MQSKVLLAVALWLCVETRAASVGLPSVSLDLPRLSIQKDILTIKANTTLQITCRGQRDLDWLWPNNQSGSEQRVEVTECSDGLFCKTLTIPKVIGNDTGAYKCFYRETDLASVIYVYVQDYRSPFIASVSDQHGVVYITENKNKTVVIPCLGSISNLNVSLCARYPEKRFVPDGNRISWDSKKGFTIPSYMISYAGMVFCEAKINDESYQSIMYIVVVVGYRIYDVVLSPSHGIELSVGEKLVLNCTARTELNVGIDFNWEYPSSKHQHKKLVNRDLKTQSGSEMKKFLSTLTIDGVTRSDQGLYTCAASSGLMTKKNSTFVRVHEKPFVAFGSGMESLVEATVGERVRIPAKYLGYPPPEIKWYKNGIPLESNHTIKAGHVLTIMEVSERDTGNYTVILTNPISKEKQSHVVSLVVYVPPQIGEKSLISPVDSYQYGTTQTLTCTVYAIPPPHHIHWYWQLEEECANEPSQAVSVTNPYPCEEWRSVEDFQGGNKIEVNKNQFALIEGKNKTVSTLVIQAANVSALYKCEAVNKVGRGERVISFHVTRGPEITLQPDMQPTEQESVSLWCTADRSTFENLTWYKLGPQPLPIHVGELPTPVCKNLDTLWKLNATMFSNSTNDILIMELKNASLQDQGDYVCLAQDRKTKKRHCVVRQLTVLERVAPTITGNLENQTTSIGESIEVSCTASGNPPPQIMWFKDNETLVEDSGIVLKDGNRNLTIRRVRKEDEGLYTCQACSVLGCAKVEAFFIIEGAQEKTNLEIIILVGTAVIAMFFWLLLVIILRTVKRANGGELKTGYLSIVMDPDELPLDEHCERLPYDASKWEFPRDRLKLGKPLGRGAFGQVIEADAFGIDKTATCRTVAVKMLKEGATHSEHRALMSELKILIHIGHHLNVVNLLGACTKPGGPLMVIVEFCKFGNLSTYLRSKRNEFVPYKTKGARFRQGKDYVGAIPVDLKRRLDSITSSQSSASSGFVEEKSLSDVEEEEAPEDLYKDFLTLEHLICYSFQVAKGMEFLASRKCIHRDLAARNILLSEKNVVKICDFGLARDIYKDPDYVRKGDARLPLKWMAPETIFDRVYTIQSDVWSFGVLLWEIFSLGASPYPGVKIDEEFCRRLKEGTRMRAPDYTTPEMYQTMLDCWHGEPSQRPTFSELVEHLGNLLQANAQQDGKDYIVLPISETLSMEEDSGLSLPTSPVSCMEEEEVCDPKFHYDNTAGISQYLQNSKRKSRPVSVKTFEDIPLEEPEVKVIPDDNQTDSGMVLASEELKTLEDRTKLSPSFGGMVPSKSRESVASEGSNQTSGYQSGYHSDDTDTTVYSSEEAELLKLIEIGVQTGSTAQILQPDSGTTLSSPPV
Sequence of ALK tyrosine kinase receptor (Homo sapiens) (Q9UM73 19-1620 limits assumed): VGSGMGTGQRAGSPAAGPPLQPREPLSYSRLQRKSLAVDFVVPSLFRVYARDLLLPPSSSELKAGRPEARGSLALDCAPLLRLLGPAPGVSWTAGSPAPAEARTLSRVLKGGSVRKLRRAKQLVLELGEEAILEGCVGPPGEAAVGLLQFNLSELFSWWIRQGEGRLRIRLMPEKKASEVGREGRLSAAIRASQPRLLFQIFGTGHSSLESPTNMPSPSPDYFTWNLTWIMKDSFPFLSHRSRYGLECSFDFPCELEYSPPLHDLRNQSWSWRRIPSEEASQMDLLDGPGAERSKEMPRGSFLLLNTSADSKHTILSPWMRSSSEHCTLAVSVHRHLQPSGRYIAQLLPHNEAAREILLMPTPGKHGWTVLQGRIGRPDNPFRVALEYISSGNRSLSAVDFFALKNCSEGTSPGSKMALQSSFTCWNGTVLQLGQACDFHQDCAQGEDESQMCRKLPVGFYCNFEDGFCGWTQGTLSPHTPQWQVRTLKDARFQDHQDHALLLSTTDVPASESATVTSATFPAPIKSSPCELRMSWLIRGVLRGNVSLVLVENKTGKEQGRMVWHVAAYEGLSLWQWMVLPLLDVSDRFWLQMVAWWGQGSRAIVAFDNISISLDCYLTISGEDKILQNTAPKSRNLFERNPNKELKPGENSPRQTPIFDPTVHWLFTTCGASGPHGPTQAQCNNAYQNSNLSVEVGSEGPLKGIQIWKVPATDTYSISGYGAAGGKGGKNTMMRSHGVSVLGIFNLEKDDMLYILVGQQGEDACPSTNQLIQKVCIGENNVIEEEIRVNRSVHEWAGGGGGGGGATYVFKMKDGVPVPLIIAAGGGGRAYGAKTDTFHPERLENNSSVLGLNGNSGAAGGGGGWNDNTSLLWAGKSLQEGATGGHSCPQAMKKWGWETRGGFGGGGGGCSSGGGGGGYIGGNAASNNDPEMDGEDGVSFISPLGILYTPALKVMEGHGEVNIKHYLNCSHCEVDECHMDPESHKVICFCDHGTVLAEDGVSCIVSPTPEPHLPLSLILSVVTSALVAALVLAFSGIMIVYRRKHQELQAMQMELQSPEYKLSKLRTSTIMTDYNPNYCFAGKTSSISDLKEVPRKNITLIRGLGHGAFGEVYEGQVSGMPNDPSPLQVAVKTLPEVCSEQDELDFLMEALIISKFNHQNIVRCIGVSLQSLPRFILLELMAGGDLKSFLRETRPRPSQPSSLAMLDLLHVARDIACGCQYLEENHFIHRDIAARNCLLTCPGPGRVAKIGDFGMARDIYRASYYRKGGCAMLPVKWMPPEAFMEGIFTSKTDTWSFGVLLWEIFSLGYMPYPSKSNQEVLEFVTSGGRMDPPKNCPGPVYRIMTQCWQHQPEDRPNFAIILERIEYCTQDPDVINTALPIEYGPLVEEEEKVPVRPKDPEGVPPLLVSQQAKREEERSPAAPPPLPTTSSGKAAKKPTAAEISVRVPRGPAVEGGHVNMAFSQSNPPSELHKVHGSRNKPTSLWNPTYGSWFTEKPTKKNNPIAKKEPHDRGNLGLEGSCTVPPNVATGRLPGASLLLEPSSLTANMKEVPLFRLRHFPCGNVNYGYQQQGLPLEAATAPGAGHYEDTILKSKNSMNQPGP
Sequence of Tyrosine-protein kinase ABL1 (P00519 whole entry): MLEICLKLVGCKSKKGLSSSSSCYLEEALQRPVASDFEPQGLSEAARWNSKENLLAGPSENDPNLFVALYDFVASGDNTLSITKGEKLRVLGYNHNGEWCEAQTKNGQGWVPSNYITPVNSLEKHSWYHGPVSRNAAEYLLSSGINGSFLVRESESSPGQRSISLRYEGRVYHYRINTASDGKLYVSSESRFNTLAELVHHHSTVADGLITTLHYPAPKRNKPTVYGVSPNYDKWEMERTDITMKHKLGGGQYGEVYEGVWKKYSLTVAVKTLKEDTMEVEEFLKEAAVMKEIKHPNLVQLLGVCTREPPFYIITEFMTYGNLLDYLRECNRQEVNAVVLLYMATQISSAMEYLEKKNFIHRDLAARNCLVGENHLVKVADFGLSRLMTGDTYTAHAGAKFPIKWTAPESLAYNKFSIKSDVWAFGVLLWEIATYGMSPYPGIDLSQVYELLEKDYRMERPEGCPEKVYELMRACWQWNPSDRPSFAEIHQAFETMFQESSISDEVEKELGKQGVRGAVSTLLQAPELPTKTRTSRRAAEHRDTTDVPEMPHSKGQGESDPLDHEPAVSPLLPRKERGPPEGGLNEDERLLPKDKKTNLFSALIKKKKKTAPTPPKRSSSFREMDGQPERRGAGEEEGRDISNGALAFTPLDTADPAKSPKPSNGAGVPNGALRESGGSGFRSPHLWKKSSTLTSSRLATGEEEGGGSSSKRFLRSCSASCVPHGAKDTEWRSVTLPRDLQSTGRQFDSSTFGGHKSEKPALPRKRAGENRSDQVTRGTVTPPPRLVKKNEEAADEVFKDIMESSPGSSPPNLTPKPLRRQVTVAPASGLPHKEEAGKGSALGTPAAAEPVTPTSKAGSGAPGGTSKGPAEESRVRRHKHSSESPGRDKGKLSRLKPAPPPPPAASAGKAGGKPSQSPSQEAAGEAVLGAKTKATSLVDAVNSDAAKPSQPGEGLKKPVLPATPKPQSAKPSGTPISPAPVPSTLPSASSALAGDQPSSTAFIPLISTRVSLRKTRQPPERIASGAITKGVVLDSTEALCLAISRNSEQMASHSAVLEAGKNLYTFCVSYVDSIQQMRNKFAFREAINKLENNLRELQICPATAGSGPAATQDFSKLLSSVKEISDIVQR

Compound	inhibition [1]	inhibition [2]	further results
O=S(=O)(Nc1ccc(O)c(Sc2ncn[nH]2)c1)c1ccc2ccccc2c1	inactive	inactive	
Cc1nnc(Sc2cc(NS(=O)(=O)c3ccc([N+](=O)[O-])cc3)ccc2O)s1	21.8%	14.2%	
O=C(Nc1ccc(O)c(Sc2nncs2)c1)c1ccc([N+](=O)[O-])cc1	inactive	inactive	
Cc1cc(C)c(S(=O)(=O)Nc2ccc(O)c(Sc3nc[nH]n3)c2)c(C)c1	18%	19.7%	
Cc1ccc(S(=O)(=O)Nc2ccc(O)c(Sc3nc[nH]n3)c2)cc1	15.3%	29.8%	
CN[C@@H]1C[C@H]2O[C@@](C)([C@@H]1OC)n1c3ccccc3c3c4c(c5c6ccccc6n2c5c31)C(=O)NC4		96.5%	
Cc1ccc(Nc2nccc(N(C)c3ccc4c(C)n(C)nc4c3)n2)cc1S(N)(=O)=O			inhibition [6]: Active; inhibition [4]: Active; inhibition (Thoracic aorta [12]): Active; inhibition (HUVEC [13]): Active
Cn1nnnc1Sc1cc(NS(=O)(=O)c2ccc([N+](=O)[O-])cc2)ccc1O	inactive	11.5%	
CS(=O)(=O)Nc1ccc(O)c(Sc2ncn[nH]2)c1	15.9%	14.3%	

Further lines, with some results ahead:

inhibition [1]	inhibition [2]	Compound	further results
11.4%	14.9%	O=[N+]([O-])c1ccc(S(=O)(=O)Nc2ccc(O)c(Sc3nncs3)c2)cc1	
21.9%	64.6%	O=C(Nc1ccc(O)c(Sc2ncnc3nc[nH]c23)c1)c1ccc([N+](=O)[O-])cc1	inhibition (Thoracic aorta [3]): inactive; inhibition [4]: Active; inhibition (HUVEC [5]): inactive
inactive	56.4%	O=S(=O)(Nc1ccc(O)c(Sc2ncn[nH]2)c1)c1ccc(Cl)cc1	inhibition [6]: inactive; inhibition (Thoracic aorta [3]): inactive; inhibition [4]: inactive; inhibition (HUVEC [5]): inactive
14%	12.3%	Cc1nnc(Sc2cc(NC(=O)c3ccc([N+](=O)[O-])cc3)ccc2O)s1	
49.4%	100%	O=[N+]([O-])c1ccc(S(=O)(=O)Nc2ccc(O)c(Sc3ncn[nH]3)c2)cc1	IC50 [7]: 1.26 µM; inhibition [6]: Active; inhibition [4]: Active; inhibition (HUVEC [8]): Dose-dependent effect; Activity (Thoracic aorta [9]): Dose-dependent effect; inhibition (Thoracic aorta [10]): Active; IC50 [11]: 1.5 µM
10%	20.4%	O=S(=O)(Nc1ccc(O)c(Sc2ncn[nH]2)c1)c1cccc2ccccc12	
inactive	50.7%	O=C(Nc1ccc(O)c(Sc2ncn[nH]2)c1)c1ccc([N+](=O)[O-])cc1	
17.1%	14.5%	CC(C)c1cc(C(C)C)c(S(=O)(=O)Nc2ccc(O)c(Sc3ncn[nH]3)c2)c(C(C)C)c1	
inactive	10.1%	Cn1nnnc1Sc1cc(NC(=O)c2ccc([N+](=O)[O-])cc2)ccc1O	
10.3%	48.4%	O=S(=O)(Nc1ccc(O)c(Sc2ncn[nH]2)c1)c1c(Cl)cccc1Cl	
inactive	37.5%	O=[N+]([O-])c1ccc(S(=O)(=O)Nc2ccc(O)c(Sc3ncnc4nc[nH]c34)c2)cc1	
29.5%	12.1%	COc1ccc(S(=O)(=O)Nc2ccc(O)c(Sc3nc[nH]n3)c2)cc1	
